One molecule from ChEMBL document CHEMBL5352503, “Nonpeptidic Oxazole-Based Prolyl Oligopeptidase Ligands with Disease-Modifying Effects on α-Synuclein Mouse Models of Parkinson's Disease” (J Med Chem, 2023) can be followed below.

Series [1] deals with Dipeptidyl peptidase 4 (Homo sapiens) (UniProt P27487). Description: Inhibition of human DPP4 using Ala-Pro-para-nitroanilide as substrate at 1 to 10 uM preincubated for 15 mins followed by substrate addition and measured for 10 mins. Particulars: dose 1-10 µM, time 25.0 min. The method in brief:
(§1)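 Ala-Pro-pNA substrate at 25 μM for DPP4 (purified from human seminal plasma) or 150 μM for DPP9 (Sf9-expressed). Buffer pH 7.4: 0.05 M HEPES-NaOH, 0.1% Tween-20, 0.1 mg/mL BSA, 150 mM NaCl. Compound at 1 and 10 μM final, preincubated 15 min at 37 °C. pNA release read kinetically at 405 nm for at least 10 min.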

Series [2] has as its system HEK293. Description: Activation of PP2A in HEK293 cells assessed as decrease in inactive phosphorylated PP2Ac level at 1 uM incubated for 4 hrs by Western blot analysis. The class given is cell-based. The conditions noted are these: Homo sapiens, filed as activator. An outline of the steps:
(§2)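 HEK-293 cells seeded 500,000/well, attached overnight, then exposed to compound (0.1% DMSO vehicle) for 4 or 24 h. Lysed in RIPA. Western blot with 30 μg protein on 4–20% gels, PVDF transfer, skim-milk block, primary antibody overnight at +4 °C. Detection by chemiluminescence, band OD normalized to β-actin or vinculin. pPP2Ac is the Tyr307-phosphorylated form.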
For orientation: Immunoblotting shows a protein as a band on a membrane.

The target of series [3] is Alpha-synuclein (Homo sapiens) (UniProt P37840). Description: Inhibition of alpha-synuclein (unknown origin) dimerization transfected in HEK293 cells at 10 uM incubated for 4 hrs by luminescence based multimode plate reader method. The format is cell-based.
The nature of series [4]: In vivo inhibition of PREP in C57BL/6JRccHsd mouse liver at 10 mg/kg, ip measured for 3 hrs by LC-MS analysis relative to control. The class given is functional.
Series [5] concerns HEK293. Description: Activation of PP2A in HEK293 cells assessed as increase in LC3B-II level at 10 uM incubated for 4 hrs by immunoblot analysis. The format is cell-based. Particulars: Homo sapiens, filed as activator. An outline of the steps: as §2
Series [6] deals with Prolyl endopeptidase FAP (Homo sapiens) (UniProt Q12884). The series can be described thus: Inhibition of human FAP expressed in Sf9 insect cells using […] at 1 to 10 uM preincubated for 15 mins followed by substrate addition and measured for 10 mins. Particulars: dose 1-10 µM, time 25.0 min. The method in brief: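 Z-Gly-Pro-AMC at 50 μM, pH 8, in 0.05 M Tris-HCl with 0.1% glycerol, 1 mg/mL BSA and 140 mM NaCl. Enzyme preincubated with compound 15 min at 37 °C. AMC release read kinetically at ex 380/em 465 nm for at least 10 min at 37 °C.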

In series [7] the target is Alpha-synuclein (Homo sapiens) (UniProt P37840). Description: Inhibition of alpha-synuclein (unknown origin) dimerization transfected in PREP knockout HEK293 cells at 10 uM incubated for 4 hrs by luminescence based multimode plate reader method. The format is cell-based. An outline of the steps:
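Split Gaussia luciferase protein-fragment complementation in HEK-293 PREP-KO cells, run like the N2A protocol. Cells transfected with αSyn-Gluc1 and αSyn-Gluc2; 48 h later treated 4 h at 10 μM. Luminescence read after injecting native coelenterazine.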

Series [8] concerns Mus musculus. Description: Anti-parkinson activity in AAV2-CBA-alpha-synuclein virus vector injected Parkinson's disease C57BL/6JRccHsd mouse model assessed as motor deficit by measuring decrease in use of ipsilateral forepaw usage at 10 mg/kg/day, ip administered for 2 to 4 weeks of treatment by cylinder test. The conditions noted are these: time 2-4 weeks. The class given is functional, organism-based. The method in brief: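 Male C57BL/6JRCcHsd mice, 10–11 weeks old, got a unilateral AAV2-CBA-αSyn injection above the SNpc. Dosing started 4 weeks later at 10 mg/kg/day i.p. by Alzet minipump. Ipsilateral forepaw use was scored by cylinder test at 6 and 8 weeks post-injection, against vehicle-treated αSyn-injected and AAV-GFP control mice. Two-way ANOVA with Dunnett's comparisons was used.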

Series [9] has as its system HEK293. Description: Induction of autophagy in PREP knockout HEK293 cells assessed as LC3B-II expression level at 10 uM incubated for 24 hrs by Western blot analysis. The format is functional, cell-based. Particulars: Homo sapiens. The method in brief:
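HEK-293 PREP-KO cells, grown with 20% FBS, plated 500,000/well and attached overnight. Treated at 10 μM for 4 or 24 h (0.1% DMSO vehicle), then lysed in RIPA. LC3BII measured by Western blot, 30 μg protein loaded, band OD normalized to β-actin or vinculin.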

Series [10] is described as follows: Permeability of the compound across blood brain barrier in C57BL/6JRccHsd mouse at 1.11 uM, ip measured at 30 mins by LC-MS analysis. The conditions noted are these: 0.5 h. The format is ADME, organism-based. An outline of the steps:
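Male C57BL/6JRCcHsd mice, 10 weeks old, dosed 10 mg/kg i.p. in 5% Tween-20 in 0.9% NaCl. Brains collected at 15, 30, 45, 60, 120 and 180 min. Brain compound concentration measured by LC-MS, and AUC0–180 min calculated.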

Series [11] has as its system Mus musculus. The series can be described thus: Neuroprotective activity against AAV2-CBA-GFP injected C57BL/6JRccHsd mouse model of Parkinson's disease assessed as change in tyrosine hydroxylase positive cell count in substantia nigra pars compacta at 10 mg/kg/day, ip administered for 2 weeks by optical density based analysis. The class given is functional, organism-based.

Series [12] relates to HEK293. The series can be described thus: Activation of PP2A in HEK293 cells assessed as increase in LC3B-II level at 0.1 to 10 uM incubated for 4 hrs by Western blot analysis. The format is cell-based. Particulars: Homo sapiens, filed as activator, dose 0.1-10 µM. The method in brief: as §2
Another series concerns Neuron. Description: Cytotoxicity against mouse primary neurons cells assessed as cell viability at 1 to 100 uM incubated for 48 hrs by MTT assay. The class given is toxicity, cell-based. The conditions noted are these: dose 1-100 µM.
For series [13], the system named is Mus musculus. The series can be described thus: Neuroprotective activity against AAV2-CBA-GFP injected C57BL/6JRccHsd mouse model of Parkinson's disease assessed as change in tyrosine hydroxylase positive dopaminergic neuron immunoreactivity in substantia nigra pars compacta at 10 mg/kg/day, ip administered for 2 weeks by optical density based analysis. The format is functional, organism-based.

The subject of series [14] is Mus musculus. The series can be described thus: Neuroprotective activity against AAV2-CBA-alpha-synuclein virus vector injected C57BL/6JRccHsd mouse model of Parkinson's disease assessed as change in tyrosine hydroxylase positive cell count in substantia nigra pars compacta at 10 mg/kg/day, ip administered for 2 weeks by optical density based analysis. The class given is functional, organism-based.

The target in series [15] is Dipeptidyl peptidase 9 (Homo sapiens) (UniProt Q86TI2). The series can be described thus: Inhibition of human DPP9 expressed in Sf9 insect cells using Ala-Pro-para-nitroanilide as substrate at 1 to 10 uM preincubated for 15 mins followed by substrate addition and measured for 10 mins. The conditions noted are these: dose 1-10 µM, time 25.0 min. The method in brief: as §1

For series [16], the system named is HEK293. Description: Activation of PP2A in HEK293 cells assessed as increase in total PP2Ac level at 10 uM incubated for 24 hrs by immunoblot analysis. The format is cell-based. The conditions noted are these: Homo sapiens, filed as activator. An outline of the steps:
as §2

Series [17] concerns HEK293. Description: Activation of PP2A in HEK293 cells assessed as decrease in phosphorylated PP2Ac level at 10 uM incubated for 4 hrs by immunoblot analysis. The format is cell-based. Particulars: Homo sapiens, filed as activator. An outline of the steps: as §2
The target of series [18] is Dipeptidyl peptidase 2 (Homo sapiens) (UniProt Q9UHL4). Description: Inhibition of recombinant human DPP2 using Lys-Ala-pNA as substrate at 1 to 10 uM preincubated for 15 mins followed by substrate addition and measured for 10 mins. Particulars: dose 1-10 µM, time 25.0 min. An outline of the steps: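 Recombinant human DPP2 with 1 mM Lys-Ala-pNA, pH 5.5, in 100 mM NaAc, 10 mM EDTA and 14 μg/mL aprotinin. Compound at 1 and 10 μM, preincubated 15 min at 37 °C. pNA release read kinetically at 405 nm for at least 10 min at 37 °C.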

The term inhibition in vivo denotes the share of the control response that was lost under treatment. Read a low inhibition in vivo as little suppression.

Active and inactive are the calls of the source. The calls are words filed in the database; no cut-off is given here.

Chain of Prolyl endopeptidase FAP (Homo sapiens) (Q12884 whole entry): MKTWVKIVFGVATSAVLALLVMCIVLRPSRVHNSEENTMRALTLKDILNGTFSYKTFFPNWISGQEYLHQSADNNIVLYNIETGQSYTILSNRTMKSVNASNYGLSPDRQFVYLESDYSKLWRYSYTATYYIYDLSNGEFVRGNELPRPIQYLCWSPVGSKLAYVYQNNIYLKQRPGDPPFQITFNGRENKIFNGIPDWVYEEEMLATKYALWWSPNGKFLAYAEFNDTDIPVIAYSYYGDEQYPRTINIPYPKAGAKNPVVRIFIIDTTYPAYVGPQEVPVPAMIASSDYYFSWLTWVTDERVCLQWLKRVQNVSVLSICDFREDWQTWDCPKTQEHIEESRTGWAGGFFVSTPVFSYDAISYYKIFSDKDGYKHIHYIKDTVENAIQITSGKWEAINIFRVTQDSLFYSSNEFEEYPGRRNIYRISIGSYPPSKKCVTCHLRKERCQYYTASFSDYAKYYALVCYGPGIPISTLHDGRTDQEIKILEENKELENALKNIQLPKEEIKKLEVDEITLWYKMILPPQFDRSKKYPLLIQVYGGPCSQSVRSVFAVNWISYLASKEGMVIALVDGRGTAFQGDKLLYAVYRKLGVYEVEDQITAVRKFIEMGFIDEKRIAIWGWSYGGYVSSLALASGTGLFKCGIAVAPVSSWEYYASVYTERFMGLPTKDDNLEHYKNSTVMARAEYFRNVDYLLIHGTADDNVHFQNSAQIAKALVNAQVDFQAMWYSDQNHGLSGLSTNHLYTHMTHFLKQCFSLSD
Chain of Dipeptidyl peptidase 9 (Homo sapiens) (Q86TI2 2-863 limits assumed): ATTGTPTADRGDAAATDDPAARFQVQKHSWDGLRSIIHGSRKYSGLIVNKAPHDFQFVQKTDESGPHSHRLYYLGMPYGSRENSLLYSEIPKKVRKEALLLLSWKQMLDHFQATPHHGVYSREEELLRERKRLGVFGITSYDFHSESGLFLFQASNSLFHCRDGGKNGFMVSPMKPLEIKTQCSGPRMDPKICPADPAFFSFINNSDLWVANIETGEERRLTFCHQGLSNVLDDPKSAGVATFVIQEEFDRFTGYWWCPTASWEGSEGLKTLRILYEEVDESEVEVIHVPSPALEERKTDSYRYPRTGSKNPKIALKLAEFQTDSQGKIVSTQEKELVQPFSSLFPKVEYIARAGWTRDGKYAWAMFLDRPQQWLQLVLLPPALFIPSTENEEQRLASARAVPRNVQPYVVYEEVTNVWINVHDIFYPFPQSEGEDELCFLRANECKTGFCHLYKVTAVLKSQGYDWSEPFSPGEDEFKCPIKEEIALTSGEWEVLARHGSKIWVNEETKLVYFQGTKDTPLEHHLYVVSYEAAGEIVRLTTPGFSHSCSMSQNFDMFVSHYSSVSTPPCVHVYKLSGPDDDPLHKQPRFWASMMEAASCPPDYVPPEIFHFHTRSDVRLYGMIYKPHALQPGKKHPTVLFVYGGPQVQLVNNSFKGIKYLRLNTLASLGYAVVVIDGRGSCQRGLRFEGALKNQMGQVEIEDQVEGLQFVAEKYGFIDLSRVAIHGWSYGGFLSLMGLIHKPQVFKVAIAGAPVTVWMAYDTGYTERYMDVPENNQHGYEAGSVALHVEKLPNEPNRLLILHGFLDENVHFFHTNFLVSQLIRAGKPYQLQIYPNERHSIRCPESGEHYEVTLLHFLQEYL
Chain of Dipeptidyl peptidase 4 (Homo sapiens) (P27487 whole entry, looked up): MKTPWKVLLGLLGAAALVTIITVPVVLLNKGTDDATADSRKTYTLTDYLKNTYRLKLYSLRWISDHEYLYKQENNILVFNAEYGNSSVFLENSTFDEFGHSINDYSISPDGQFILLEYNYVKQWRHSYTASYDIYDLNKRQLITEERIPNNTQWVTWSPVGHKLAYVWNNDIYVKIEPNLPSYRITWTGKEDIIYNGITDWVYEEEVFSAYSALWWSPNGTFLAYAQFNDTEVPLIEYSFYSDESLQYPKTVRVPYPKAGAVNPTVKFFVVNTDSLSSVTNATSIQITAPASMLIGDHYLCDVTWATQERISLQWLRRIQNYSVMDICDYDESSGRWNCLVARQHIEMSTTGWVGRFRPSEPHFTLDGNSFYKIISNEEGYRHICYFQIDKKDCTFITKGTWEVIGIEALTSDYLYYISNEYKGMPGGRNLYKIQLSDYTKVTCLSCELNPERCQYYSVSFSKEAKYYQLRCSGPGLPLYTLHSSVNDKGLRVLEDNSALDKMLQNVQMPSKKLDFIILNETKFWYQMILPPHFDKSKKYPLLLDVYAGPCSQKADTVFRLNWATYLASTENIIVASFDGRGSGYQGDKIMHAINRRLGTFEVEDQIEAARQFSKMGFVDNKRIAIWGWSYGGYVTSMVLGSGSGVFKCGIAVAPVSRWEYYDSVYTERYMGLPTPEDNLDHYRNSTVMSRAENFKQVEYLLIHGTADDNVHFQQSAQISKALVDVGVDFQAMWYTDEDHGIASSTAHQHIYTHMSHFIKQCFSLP

In the case of `Cc1nc(CCCc2ccccc2)oc1N1CCC[C@H]1C#N`, the inhibition result in series [1], in series [6], in [7], in [15] and in [18] was “inactive” in each case. In addition, the result in the series with HEK293 [2], in the series with HEK293 [5], in the series with Mus musculus [8], in the series with HEK293 [12], in the series on HEK293 [16] and with HEK293 [17] was Active. In addition, in series [3], the inhibition entry was “Active”. The inhibition in vivo at 10 mg/kg in series [4] was roughly 25%. Further, the result with HEK293 [9], in the series with Mus musculus [11], in the series with Mus musculus [13] and with Mus musculus [14] was inactive. Further, the pBBB result in [10] is recorded as “Permeable”. The Activity entry with Neuron was “Non-Toxic”.
